# NR3A LBD binder = NR3A (human) ligand-binding domain modulation; AID 1259313; NR3A LBD differential scanning fluorimetry, Tm shift; 0% = protein alone, 100% = glycine-bound protein; actives 2.5% (n = 340,000); Tm shift relative to glycine control, % at 25 µM;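 active means melting temperature shift of at least 10% of the positive control shift, at one fixed dose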
# ADAM17 inh = inhibitors of human ADAM17; P78536; recombinant ADAM17, EDANS/DABCYL FRET peptide cleavage; inhibition, % at 6.95 µM; actives 0.83% (n = 370,000); AID 720648;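 active means inhibition above the mean of compounds lying between control limits plus 3 SD, set per campaign, cut at about 8.5% in these data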;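 further: 0% = DMSO-only wells as the low control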
# Target sequence (P78536 215-824 limits assumed): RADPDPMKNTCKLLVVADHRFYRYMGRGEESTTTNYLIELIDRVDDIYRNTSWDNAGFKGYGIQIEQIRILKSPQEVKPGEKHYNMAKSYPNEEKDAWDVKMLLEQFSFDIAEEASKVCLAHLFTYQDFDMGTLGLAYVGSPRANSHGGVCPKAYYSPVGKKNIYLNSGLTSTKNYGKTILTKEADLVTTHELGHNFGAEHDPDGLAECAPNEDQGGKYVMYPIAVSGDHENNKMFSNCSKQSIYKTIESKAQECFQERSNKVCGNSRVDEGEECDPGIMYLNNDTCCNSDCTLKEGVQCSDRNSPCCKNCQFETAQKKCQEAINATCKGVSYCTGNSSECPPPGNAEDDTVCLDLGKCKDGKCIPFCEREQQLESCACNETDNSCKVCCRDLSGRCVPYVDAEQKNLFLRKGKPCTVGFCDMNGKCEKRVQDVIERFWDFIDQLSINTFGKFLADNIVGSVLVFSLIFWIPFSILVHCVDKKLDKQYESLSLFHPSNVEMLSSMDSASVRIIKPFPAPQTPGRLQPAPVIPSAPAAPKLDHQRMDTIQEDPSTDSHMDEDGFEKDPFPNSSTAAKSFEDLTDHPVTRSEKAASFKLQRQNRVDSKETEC
# MT1-MMP act inh = blocks activation of human MT1-MMP. P50281. HT1080 RFP-PRO-GFP cells, GFP/RFP ratio fluorescence, overnight; percent of plate control window, DMSO zero. GFP/RFP ratio change, % at 20 µM. actives 0.061% (n = 360,000). AID 651647;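 active means GFP/RFP ratio change of at least 30% with cell ATP level not reduced by more than half and red fluorescence within 50% of control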
#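 Assay system – RFP-PRO-GFP reporter HT1080 cells · Compound dosing – single dose of 20 µM compound, 1% DMSO final · Incubation – overnight compound exposure at 37 °C · Measure – GFP/RFP fluorescence ratio · Benchmarks – DMSO wells and RFP-L50D-GFP cells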
# ADAM10 inh = inhibitors of human ADAM10; actives 0.62% (n = 370,000); AID 720582; O14672; inhibition, % at 7 µM; recombinant ADAM10, EDANS/DABCYL FRET peptide cleavage, 3 h;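 active means inhibition above a per-campaign cutoff equal to the mean of compounds falling between control-based bounds plus 3 SD, cut at about 20% in these data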;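 further: 0% = DMSO wells while the 100% control is not disclosed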
# SKN-1 block = C. elegans SKN-1 inhibition; C. elegans VP596 Pgst-4::GFP/RFP ratio, acrylamide-induced, 24 h; inhibition, % at 21.8 µM; actives 0.49% (n = 360,000);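 active means interference check ratio from 0.5 to 1.5 plus GFP to RFP signal ratio inhibition reaching or exceeding a fixed threshold, cut at about 30% in these data, passing the limit was not always enough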
# MPTP block = permeability transition pore inhibition | inhibition, % at 10 µM | actives 1.4% (n = 360,000) | isolated mouse mitochondria, Ca2+ swelling absorbance, 30 min;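 active means inhibition of 50% or more, scaled per plate between neutral and stimulator controls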;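 further: 0% = DMSO wells given calcium and 100% = 1 mM EGTA wells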
# ADAM10 counter = ADAM10 inhibition, counter-screen for ADAM17 exosite hits. shares compounds with ADAM17 inh. recombinant ADAM10, EDANS/DABCYL FRET peptide cleavage, 3 h. inhibition, % at 6.95 µM. actives 47% (n = 2,900);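 active means mean inhibition over the triplicate runs exceeds the activity threshold set in the earlier primary screen, cut at about 20% in these data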;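 further: 0% = DMSO wells and 100% = marimastat wells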
# ADAM17 confirm = human ADAM17 inhibition, confirmation. shares compounds with ADAM17 inh. recombinant ADAM17, EDANS/DABCYL QFRET peptide cleavage. inhibition, % at 6.95 µM. actives 65% (n = 2,900). AID 743257;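 active means mean inhibition across replicates above the hit cutoff set in the primary screen, cut at about 8.5% in these data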;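 further: 0% = DMSO wells and 100% = marimastat wells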
# Active calls of the source: *; . = no result shown. In the library only some 4.7% were active in any assay of this set; here they are far more common.
SMILES,NR3A LBD binder,ADAM17 inh,MT1-MMP act inh,ADAM10 inh,SKN-1 block,MPTP block,ADAM10 counter,ADAM17 confirm
COc1cccc(C(Nc2ccccn2)c2oc(CO)cc(=O)c2O)c1 (configuration not stated),-5,13*,-3,1,-4,2,27*,29*
COc1ccccc1CN(Cc1nc2ccccc2c(=O)[nH]1)S(=O)(=O)c1ccc2ccccc2c1,-5,-3,-10,-1,-1,3,.,.
CC1CCC(NC(=O)c2cnccn2)CC1 (configuration not stated),3,12*,0,3,17,-2,3,2
CCc1cc(C(=O)NCC(c2ccc(OC)cc2)N2CCOCC2)sc1C (configuration not stated),3,3,3,-12,13,-1,.,.
CC(C)CNc1ccc2c(c1)OC[C@H](CC(C)C)NS2(=O)=O,.,-1,.,3,.,.,.,.
CCCCC(CCC(=O)Nc1cc([N+](=O)[O-])ccc1O)C(=O)O (configuration not stated),0,1,2,5,0,0,.,.
Brc1cc(-c2ccccc2)nc(-c2ccccc2)n1,1,-3,-3,2,10,-2,.,.
Cc1cccnc1NC(=O)Cn1nc(C)c([N+](=O)[O-])c1C,0,-4,5,2,7,-2,.,.
Cc1ccc(CNC(=O)Cn2ccc3cc(S(=O)(=O)N4CCCCCC4)ccc32)cc1,-7,8.8*,4,3,1,-1,-3,7
Cc1ccc2ccccc2c1C(O)c1ncc(-c2cccc(C(F)(F)F)c2)[nH]1 (configuration not stated),.,12*,8,12,-2,5,26*,15*
O=C(O)c1ccc2c(c1)N(Cc1cccc(F)c1)C(=O)CS2,0,8.9*,3,15,-7,0,4,3

# Source: PubChem BioAssay
